Reference: publication PMC2952073 (Bioorganic & medicinal chemistry, 2010)

Tests used:
[1] = system: Gli1-mediated transcription (human full-length Gli1); assay: Gli-Luc reporter assay in C3H10T1/2 cells transfected with Gli1; assay type: cell-based; settings: for inhibition of Gli1-mediated transcription (Gli-Luc), relative potency in words: Gli1-transfected C3H10T1/2 cells, 10 µM or 20 µM, 24 h
[2] = system: endogenous Gli in Rh30 cells; assay: Gli-mediated transcription reporter assay in Rh30 cells; assay type: cell-based
Procedure, shortened: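 Rh30 cells seeded at 3×10^5 per dish in RPMI-1640 with 10% FBS (37 °C, 5% CO2); after 24 h (~70% confluence) transfected with GliLuc-BS (500 ng/mL) and pRL-CMV (2.5 ng/mL) using Fugene6. Replated into 96-well plates 6 h post-transfection; 18 h later exposed to test compound or DMSO for 24 h. Lysed cells read by dual luciferase as firefly/Renilla ratio.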

bone development = settings: young mice; cited from earlier work
medulloblastoma [3] = settings: mouse model in which SuFu is inactivated; cited from earlier work
medulloblastoma [4] = settings: mouse model in which Ptch1 is inactivated; cited from earlier work
[5] = Microsomal stability assay; assay type: in vitro ADME; settings: CD-1 female mouse liver microsomes, 37°C
[6] = system: Histone deacetylase (HDAC); assay: HDAC inhibition; assay type: biochemical; settings: up to 40 µM; data not shown
[7] = system: Hh signal-mediated alkaline phosphatase; assay: Hh signal-mediated alkaline phosphatase induction in C3H10T1/2 cells; assay type: cell-based, mouse; settings: osteoblastic differentiation marker
[8] = system: Gli1-target genes in Rh30 cells; assay: Real-time RT-PCR of Gli1-target genes in Rh30 cells; assay type: cell-based; settings: 24 h after addition

For CCCN(Cc1ccc2[nH]ccc2c1)C(=O)C(C)c1cccc(C(=O)c2ccccc2)c1 (stereo not shown) [compound 44, N-((1H-Indol-5-yl)methyl)-2-(3-benzoylphenyl)-N-propylpropanamide], the “inhibition of Gli1-mediated transcription (Gli-Luc), relative potency in words” value (“inhibition … relative potency in words” for short) [1] was “weaker potency than 42”.

For COc1cc(OC)cc(C(=O)Nc2ccc(Cl)c(-c3nc4ccc(N(C)C)cc4[nH]3)c2)c1 [HhAntag], the “Gli-Luc inhibition in Rh30 cells, in words” value (“Gli-Luc inhibition” below) ([2]; concentration as high as 40 µM) is given as “almost no Gli-Luc inhibition”, the “effect on bone development” value (bone development) is given as “permanent defects in bone development” and the efficacy (medulloblastoma [3]) is given as “not to be effective”. For the same molecule, the effect on medulloblastoma (medulloblastoma [4]) was “eliminate medulloblastoma”.

In the case of CCCN(CCc1ccc(O)cc1)C(=O)C(C)c1cccc(C(=O)c2ccccc2)c1 (stereo not shown) [compound 6], the “time to complete consumption in mouse liver microsomes” value [5] is reported as “less than 1 h” and the HDAC inhibition [6] is reported as “do not inhibit”.

In the case of CC(C(=O)N(C)c1ccc2cc[nH]c2c1)c1cccc(C(=O)c2ccccc2)c1 (stereo not shown) [compound 32, 2-(3-Benzoylphenyl)-N-(1H-indol-6-yl)-N-methylpropanamide], the “inhibition … relative potency in words” value [1] is reported as “Little improvement”.

With CC(CNC(=O)c1c[nH]c2ccccc12)c1cccc(C(=O)c2ccccc2)c1 (stereo not shown) [compound 29, N-(2-(3-Benzoylphenyl)propyl)-1H-indole-3-carboxamide] the “inhibition … relative potency in words” value [1] was “equipotent inhibitors”.

For CCCC(C)(C(=O)Nc1ccc2cc[nH]c2c1)c1cccc(C(=O)c2ccccc2)c1 (stereo not shown) [compound 40, 2-(3-Benzoylphenyl)-N-(1H-indol-6-yl)-2-methylpentanamide], the “inhibition … relative potency in words” value [1] was “did not increase potency”.

For CCCN(C(=O)C(C)c1cccc(C(=O)c2ccccc2)c1)c1cccc2[nH]ccc12 (stereo not shown) [compound 43, 2-(3-Benzoylphenyl)-N-(1H-indol-4-yl)-N-propylpropanamide], the “inhibition … relative potency in words” value [1] was “equipotent to 33”.

With CC(C(=O)Nc1ccc2[nH]ccc2c1)c1cccc(C(=O)c2ccccc2)c1 (stereo not shown) [compound 22, 2-(3-Benzoylphenyl)-N-(1H-indol-5-yl)propanamide] the “inhibition … relative potency in words” value [1] was “higher activity than 20”.

For CC(C(=O)NCc1ccc2[nH]ccc2c1)c1cccc(C(=O)c2ccccc2)c1 (stereo not shown) [compound 21, N-((1H-Indol-5-yl)methyl)-2-(3-benzoylphenyl)propanamide], the “inhibition … relative potency in words” value [1] was “higher activity than 20”.

For CC(CNC(=O)c1cccc2[nH]ccc12)c1cccc(C(=O)c2ccccc2)c1 (stereo not shown) [compound 30, N-(2-(3-Benzoylphenyl)propyl)-1H-indole-4-carboxamide], the “inhibition … relative potency in words” value [1] was “decreased the potency”.

With CC(C(=O)NCCc1ccc(O)cc1)c1cccc(C(=O)c2ccccc2)c1 (stereo not shown) [compound 5] the “time to complete consumption in mouse liver microsomes” value [5] was “less than 1 h” and the HDAC inhibition [6] was “do not inhibit”.

For CCCn1ccc2ccc(NC(=O)C(C)c3cccc(C(=O)c4ccccc4)c3)cc21 (stereo not shown) [compound 41, 2-(3-Benzoylphenyl)-N-(1-propyl-1H-indol-6-yl)propanamide], the “inhibition … relative potency in words” value [1] was “did not increase potency”.

In the case of CC(CNC(=O)c1cc2ccccc2[nH]1)c1cccc(C(=O)c2ccccc2)c1 (stereo not shown) [compound 28, N-(2-(3-Benzoylphenyl)propyl)-1H-indole-2-carboxamide], the “inhibition … relative potency in words” value [1] is reported as “equipotent inhibitors”.

With CC(C(=O)NCCc1ccc2[nH]ccc2c1)c1cccc(C(=O)c2ccccc2)c1 (stereo not shown) [compound 20, N-(2-(1H-Indol-5-yl)ethyl)-2-(3-benzoylphenyl)propanamide] the “inhibition … relative potency in words” value [1] was “much weaker activity than 5”.

In the case of CC(C(=O)Nc1ccc2cc[nH]c2c1)c1cccc(C(=O)c2ccccc2)c1 (stereo not shown) [compound 23, 2-(3-Benzoylphenyl)-N-(1H-indol-6-yl)propanamide], the “Gli-Luc inhibition” value ([2]; 10 µM or 20 µM, 24 h) is reported as “inhibition with similar or slightly weaker potency”, the “inhibitory effect in inducing Hh signal-mediated alkaline phosphatase” value (“inhibitory effect” for short) [7] is reported as “much smaller than that of HhAntag” and the “stability in mouse liver microsomes, in words” value [5] is reported as “much more stable than 5 and 6”. The “inhibition … relative potency in words” value [1] was “best among the tested analogs”.

With CCCN(C(=O)C(C)c1cccc(C(=O)c2ccccc2)c1)c1ccc2[nH]ccc2c1 (stereo not shown) [compound 42, 2-(3-Benzoylphenyl)-N-(1H-indol-5-yl)-N-propylpropanamide] the “Gli-Luc inhibition” value ([2]; 10 µM or 20 µM, 24 h) was “inhibition with similar or slightly weaker potency”, the “inhibitory effect” value [7] was “much smaller than that of HhAntag” and the HDAC inhibition [6] was “do not inhibit”.

In the case of CC(CNC(=O)Cc1ccc2[nH]ccc2c1)c1cccc(C(=O)c2ccccc2)c1 (stereo not shown) [compound 25, N-(2-(3-Benzoylphenyl)propyl)-2-(1H-indol-5-yl)acetamide], the “inhibition … relative potency in words” value [1] is reported as “only weak activity”.

With CCCN(C(=O)C(C)c1cccc(C(=O)c2ccccc2)c1)c1ccc2cc[nH]c2c1 (stereo not shown) [compound 33, 2-(3-Benzoylphenyl)-N-(1H-indol-6-yl)-N-propylpropanamide] the “Gli-Luc inhibition” value ([2]; 10 µM or 20 µM, 24 h) was “inhibition with similar or slightly weaker potency”, the “expression of Gli1-target genes in Rh30 cells (RT-PCR)” value [8] was “inhibits expression of Gli1-target genes” and the “inhibitory effect” value [7] was “much smaller than that of HhAntag”. The “stability in mouse liver microsomes, in words” value [5] was “much more stable than 5 and 6” and the HDAC inhibition [6] was “do not inhibit”.

CN(C)c1ccccc1CN1CCCN(Cc2ccccc2N(C)C)C1c1ccncc1 [GANT61, reference compound] gave an IC50 ([1]; Homo sapiens, C3H 10T1/2, 24 h, read-out: IC50, Gli-Luc signal in Gli1-transfected C3H10T1/2 cells) of about 20 µM.

For CC(CNC(=O)c1cccc2cc[nH]c12)c1cccc(C(=O)c2ccccc2)c1 (stereo not shown) [compound 31, N-(2-(3-Benzoylphenyl)propyl)-1H-indole-7-carboxamide], the “inhibition … relative potency in words” value [1] was “decreased the potency”.
